Blank lines part the entries; values can stand above or below the molecule they belong to.
Columns and labels:
mouse cancer models = conditions: cited from earlier work
mRCC CL-19 cell line = conditions: high expressing ARG2 mRCC CL-19 cell line; cited from earlier work
[1] = system: CD3/CD28 co-stimulated T-cells; assay: In vitro T-cell proliferation assay; assay type: cell-based, human; conditions: ARG2 15 µg/ml; BrdU
Method in brief: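 Human PBMCs were isolated from leukocyte cones by Ficoll gradient, and T cells were enriched by negative selection. 40000 cells/well in RPMI 1640 with 5% human serum albumin were activated with CD3/CD28 (1:40) for 45 min at 37°C, 5% CO2. Antibody titrations in TBS/NaCl were added for 30 min, then recombinant human trimeric ARG2 (15 µg/ml final). Incubation lasted 96 h total, with BrdU added at 78 h and read by ELISA. Data were expressed as % of control, with EC50 from a four-parameter fit.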

[2] = biological target: T1, ARG2-C0021158 Fab complex (Homo sapiens, UniProt P78540); assay: Isothermal titration calorimetry with ARG2-C0021158 Fab complex; assay type: binding; conditions: ARG2 + C0021158 Fab 1:1 mix, 20 µM each
T1 sequence (P78540 23-354): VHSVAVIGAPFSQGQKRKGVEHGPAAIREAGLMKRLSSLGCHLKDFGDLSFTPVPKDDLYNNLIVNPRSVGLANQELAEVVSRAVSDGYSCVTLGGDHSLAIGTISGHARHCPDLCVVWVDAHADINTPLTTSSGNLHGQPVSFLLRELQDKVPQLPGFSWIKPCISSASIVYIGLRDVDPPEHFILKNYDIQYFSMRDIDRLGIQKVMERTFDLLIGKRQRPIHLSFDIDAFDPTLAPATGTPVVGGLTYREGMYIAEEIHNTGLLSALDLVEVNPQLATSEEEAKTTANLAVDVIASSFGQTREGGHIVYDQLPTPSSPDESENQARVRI
Method in brief: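 ITC on a MicroCal VP at 25°C. Recombinant human ARG2 and test Fab were mixed 1:1 at 20 µM each (ARG2 as monomer) and pre-incubated 1 h at 20°C. Boronic acid arginase-inhibitor ligand at 0.50 mM was then titrated in. Isotherms were fitted to a one-site binding model.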

human ARG2 = biological target: T2, human ARG2 (Homo sapiens, UniProt P78540); assay: Isothermal titration calorimetry with free ARG2; assay type: binding; conditions: KD (ITC), free ARG2 20 µM monomer, 25°C
T2 sequence (P78540 23-354): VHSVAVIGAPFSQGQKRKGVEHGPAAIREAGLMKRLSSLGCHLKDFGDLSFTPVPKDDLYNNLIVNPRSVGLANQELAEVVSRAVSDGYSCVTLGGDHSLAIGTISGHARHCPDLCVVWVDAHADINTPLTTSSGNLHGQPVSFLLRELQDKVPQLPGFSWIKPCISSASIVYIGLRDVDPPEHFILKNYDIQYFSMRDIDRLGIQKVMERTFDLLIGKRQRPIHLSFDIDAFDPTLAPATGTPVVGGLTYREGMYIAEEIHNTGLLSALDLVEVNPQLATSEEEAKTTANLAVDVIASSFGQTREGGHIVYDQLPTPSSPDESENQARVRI
Method in brief: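 ITC on a MicroCal VP at 25°C. A 750 µM (0.75 mM) boronic acid arginase-inhibitor ligand was titrated into 20 µM recombinant human ARG2 (monomer concentration). Thermograms were integrated, and isotherms were fitted to a one-site (one-to-one) binding model. Error was taken as a 68.3% confidence interval.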

[3] = biological target: biotinylated recombinant human ARG2 trimer (human, UniProt P78540, biotin (site not stated))
[4] = biological target: recombinant human Arginase 2 (ARG2) trimer, residues 23-354, C-terminal His6-tag (human, UniProt P78540); assay: crystal structure
crystal structure = biological target: the molecule itself; assay: crystal structure

Molecule: N=C(NO)NCC[C@H](N)C(=O)O [nor-NOHA, N^ω-hydroxy-nor-L-arginine]
anti-tumor effect in vivo (mouse cancer models; in vivo mouse models): anti-tumor effects
cell growth (mRCC CL-19 cell line): significantly suppressed cell growth

Molecule: NC(=NCCC[C@H](N)C(=O)O)NO [NHLA, N^G-hydroxy-L-arginine]
restoration of ARG2-inhibited T-cell proliferation [1]: partially restore

Molecule: C[C@H](N)C(=O)N1C[C@H](CCCB(O)O)[C@](N)(C(=O)O)C1 [CB-1158]
tumor growth (mouse cancer models; mouse cancer models): reduces tumor growth

binding to C0021158-bound ARG2 (ITC) [2]: no interaction
Kd (human ARG2): ~7 µM
Molecule: Cl.N[C@@H](CSCCB(O)O)C(=O)O [BEC, S-(2-Boronoethyl)-L-cysteine hydrochloride]

Kd [3]: 0.000173 µM
B1: C0021177 (antibody, V domains shown)
VH: EVQLLESGGGLVQPGGSLRLSCAASGFTFRYEVAAWVRQAPGKGLEWVSAISGPAPKGYYADSVKGRFTISRDNSKNTLYLQMNSLRAEDTAVYYCARLRADLGLYMDLWGRGTLVTVSS
VL: QSELTQPPTASAAPGQKVTISCSGSSSNIGNHYVSWYQQLPGTAPKLLIYDTTVLSSGIPDRFSGSKSGTSATLGITGLQTGDEADYYCGTWDELTSNLVFGGGTKLTVL

stoichiometry N [4]: 3 Fab per ARG2 trimer
B2: C0021158 Fab (Fab, V domains shown)
VH: EVQLLESGGGLVQPGGSLRLSCAASGFTFRYEVAAWVRQAPGKGLEWVSAISGPIPKGYYADSVKGRFTISRDNSKNTLYLQMNSLRAEDTAVYYCARLRADLGLYMDLWGRGTLVTVSS
VL: QSVLTQPPSVSAAPGQKVTISCSGSSSNIGNHYVSWYQQLPGTAPKLLIYDNSERTAGVPDRFSGSKSGTSATLGITGLQTGDEADYYCGTWDELTSNLVFGGGTKLTVL

B3: recombinant human Arginase 2 (ARG2) trimer, residues 23-354, C-terminal His6-tag (enzyme, UniProt P78540 23-354, looked up)
chain: VHSVAVIGAPFSQGQKRKGVEHGPAAIREAGLMKRLSSLGCHLKDFGDLSFTPVPKDDLYNNLIVNPRSVGLANQELAEVVSRAVSDGYSCVTLGGDHSLAIGTISGHARHCPDLCVVWVDAHADINTPLTTSSGNLHGQPVSFLLRELQDKVPQLPGFSWIKPCISSASIVYIGLRDVDPPEHFILKNYDIQYFSMRDIDRLGIQKVMERTFDLLIGKRQRPIHLSFDIDAFDPTLAPATGTPVVGGLTYREGMYIAEEIHNTGLLSALDLVEVNPQLATSEEEAKTTANLAVDVIASSFGQTREGGHIVYDQLPTPSSPDESENQARVRI
stoichiometry N (crystal structure): 3

From paper PMC7531564 (mAbs, 2020)
